Here are results for five compounds from ChEMBL document CHEMBL1123670, “Inhibitors of cyclic AMP phosphodiesterase. 2. Structural variations of N-cyclohexyl-N-methyl-4-[(1,2,3,5-tetrahydro- 2-oxoimidazo[2,1-b]quinazolin-7-yl)-oxy]butyramide (RS-82856)” (J Med Chem, 1987).

The species named for experiment [1] is Homo sapiens. The experiment can be described thus: Inhibition of ADP-induced platelet aggregation at 100 uM concentration. The experiment is classed as functional.
The target of experiment [2] is T1, Phosphodiesterase 3 (Homo sapiens, UniProt Q14432+Q13370). The experiment can be described thus: In vitro inhibition of cyclic AMP phosphodiesterase from human platelets.
Experiment [3] can be described thus: In vivo inhibition of cyclic AMP phosphodiesterase from rat heart. As to conditions: in the assay text read “In vitro” for “In vivo”. A digest of the protocol: (§1)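 Cyclic AMP phosphodiesterase prepared from human platelets (IC50, nM) or from rat or dog heart tissue (IC25, nM). Each agent tested at five inhibitor concentrations in triplicate. IC50/IC25 read graphically from the dose-response curve.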

In experiment [4] the target is T1, Phosphodiesterase 3. The experiment can be described thus: Inhibition of human platelet cAMP phosphodiesterase, 20% inhibition at E-4M.
In experiment [5] the target is T1, Phosphodiesterase 3. Description: Inhibition of human platelet cAMP phosphodiesterase at 10e-4 M.
The target in experiment [6] is T2, Phosphodiesterase; PDE3 & PDE4 (Homo sapiens) (UniProt P27815+Q14432+Q08499+Q07343+Q13370+Q08493). Description: In vivo inhibition of cyclic AMP phosphodiesterase from dog heart. As to conditions: Canis lupus familiaris; in the assay text read “In vitro” for “In vivo”; target entry is the homologue from another species. A digest of the protocol: as §1
Experiment [7] in a line: Inhibition of ADP-induced platelet aggregation. The format is functional. Summed up:
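ADP-induced platelet aggregation. Read-out is the rate of change in percentage transmission of the primary aggregation phase after 5 min incubation. Each agent tested at five concentrations in triplicate, with experiments repeated at least twice using platelets from different donors. IC50 (μM) determined graphically.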

For experiment [8], the species on record is Homo sapiens. The experiment can be described thus: Ratio of IC50 of inhibition of platelet aggregation to IC50 of inhibition of platelet PDE (Efficacy index). The experiment is classed as functional. A digest of the protocol:
(§2)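 Efficacy index is the IC50 for inhibition of ADP-induced platelet aggregation divided by the IC50 for human platelet PDE inhibition. Both IC50s come from graphical dose-response curves (five concentrations, triplicate).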

Experiment [9] addresses T2, Phosphodiesterase; PDE3 & PDE4 (Homo sapiens). The experiment can be described thus: Inhibition of canine cardiac cAMP phosphodiesterase. The experiment is classed as protein assay. As to conditions: Canis lupus familiaris; target entry is the homologue from another species. A digest of the protocol:
as §1

Experiment [10] has as its target T1, Phosphodiesterase 3. Description: Inhibition of human platelet cAMP phosphodiesterase. A digest of the protocol:
as §1

For experiment [11], the species on record is Homo sapiens. Description: Ratio of IC50 of inhibition of platelet aggregation to IC50 of inhibition of platelet PDE. The format is functional. Summed up: as §2

Turning to `CN(C(=O)CCCOc1ccc2nc3n(c(=O)c2c1)CCN3)C1CCCCC1`, the IC50 result is listed as “Not Active” in [1] and 25000 nM in experiment [2]. The compound also displayed a 25% effect concentration (IC25) in experiment [3] of 3700 nM.

Regarding `CN(C(=O)CCCOc1cccc2c1NC1=NC(=O)CN1C2)C1CCCCC1`, the figures for the IC50 in experiment [4] and in experiment [1] were > 100000 nM and “Not Active”, respectively. This compound also came in with an inhibition in experiment [5] of 20%. This compound also registered a concentration for an effect of 25% (IC25) in experiment [6] of 1600 nM.

For `CN(C(=O)CCCOc1ccc2nc3n(c(=O)c2c1)CC(=O)N3)C1CCCCC1`, the IC50 result is “Not Active” in experiment [1] and 5400 nM in experiment [2]. The compound also gave an IC25 in experiment [3] of 2900 nM.

Regarding `CN(C(=O)CCCOc1ccc2c(c1)CN1CC(=O)NC1=N2)C1CCCCC1` [LIXAZINONE], the figures for the IC50 in [7] and in experiment [10] were 110 nM and 10.2 nM, respectively. Also, the Ratio in experiment [8] is on record as 10.8. The compound also registered an IC25 in experiment [9] of 4.1 nM.

Compound `COc1ccc(C(=O)N2CCN(c3ccc4c(c3)CCC(=O)N4)CC2)cc1OC` [VESNARINONE] showed an IC50 in experiment [2] of 6200 nM. Further, in [11], the Ratio is 608.
